From ChEMBL document CHEMBL4316649, “The Mosaic of Rottlerin: The Sequel” (J Nat Prod, 2019)
Values after ≈ are worked out from the molar mass of the structure shown.

Experiments:
Staphylococcus aureus = test: Antibacterial activity against Staphylococcus aureus measured after 24 hrs; format: functional
How it was run: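 Broth microdilution in TSB. Overnight 37 °C culture from a single colony, washed twice by centrifugation/resuspension in TSB, set to OD600 0.1 (10⁸ CFU/mL), then diluted to 10⁵ CFU/mL. Bacteria added 3:1 to serially diluted compound (DMSO stock diluted in water). Incubated 37 °C, 24 h; OD600 read. MIC = lowest concentration giving OD like the no-bacteria control. Triplicate, three independent experiments.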

[1] = Stability of the compound in DMSO-d6 measured after 2 months at room temperature by 1H NMR-spectroscopic analysis; format: physicochemical; conditions: 1461 h
[2] = Drug metabolism in DMSO-d6 assessed as isorottlerin formation measured after 2 months at room temperature by RP-HPLC analysis
[3] = Drug metabolism in DMSO-d6 assessed as 6-(3-Acetyl-2,4,6-trihydroxy-5-methylbenzyl)-5-hydroxy-2,2-dimethyl-8-phenyl-8,9-dihydro-2H,10H-pyrano[2,3-f]-chromen-10-one formation measured after 2 months at room temperature by RP-HPLC analysis
[4] = Drug metabolism in DMSO-d6 assessed as isorottlerin formation measured after 2 months at room temperature by HSQC analysis
[5] = Drug metabolism in DMSO-d6 assessed as 6-(3-Acetyl-2,4,6-trihydroxy-5-methylbenzyl)-5-hydroxy-2,2-dimethyl-8-phenyl-8,9-dihydro-2H,10H-pyrano[2,3-f]-chromen-10-one formation measured after 2 months at room temperature by HSQC analysis
[6] = Drug metabolism in DMSO-d6 assessed as isorottlerin formation measured after 2 hrs at 100 degC by 1H NMR analysis
[7] = Drug metabolism in DMSO-d6 assessed as 6-(3-Acetyl-2,4,6-trihydroxy-5-methylbenzyl)-5-hydroxy-2,2-dimethyl-8-phenyl-8,9-dihydro-2H,10H-pyrano[2,3-f]-chromen-10-one formation measured after 2 hrs at 100 degC by 1H NMR analysis
[8] = Stability of the compound in MeCN under room temperature by 1H NMR-spectroscopic analysis; format: physicochemical
[9] = Stability of the compound in toluene under room temperature by 1H NMR-spectroscopic analysis; format: physicochemical
[10] = Stability of the compound in acetone under room temperature by 1H NMR-spectroscopic analysis; format: physicochemical
[11] = Stability of the compound in CHCl3 under room temperature by 1H NMR-spectroscopic analysis; format: physicochemical
[12] = Stability of the compound in MeCN under intense heating condition by 1H NMR-spectroscopic analysis; format: physicochemical
[13] = Stability of the compound in toluene under intense heating condition by 1H NMR-spectroscopic analysis; format: physicochemical
[14] = Stability of the compound in acetone under intense heating condition by 1H NMR-spectroscopic analysis; format: physicochemical
[15] = Stability of the compound in CHCl3 under intense heating condition by 1H NMR-spectroscopic analysis; format: physicochemical

Q: For `Cc1cc(O)cc(O)c1Cc1c(O)c2c(c(C(=O)/C=C/c3ccccc3)c1O)OC(C)(C)C=C2`, which MIC (Staphylococcus aureus) is on record?
A: Its MIC is 7.8 µM (≈ 3.58 µg/mL).

Q: With `CC(=O)c1c(O)cc(O)c(Cc2c(O)c3c(c(C(=O)/C=C/c4ccccc4)c2O)OC(C)(C)C=C3)c1O` as the compound, how does the MIC (Staphylococcus aureus) read?
A: Its MIC is 7.8 µM (≈ 3.92 µg/mL).

Q: With GENTAMICIN as the compound, how does the MIC (Staphylococcus aureus) read?
A: Its MIC is 2 µM.

Q: With `CC(=O)c1c(O)c(C)c(O)c(Cc2c(O)c3c(c4c2OC(c2ccccc2)CC4=O)OC(C)(C)C=C3)c1O` (stereo unspecified) as the compound, how does the MIC (Staphylococcus aureus) read?
A: Its MIC is over 125 µM.

Q: Which MIC (Staphylococcus aureus) does the source give for `CCC(=O)C1=C(O)C(C)(C)C(O)=C(Cc2c(O)c3c(c(C(C)=O)c2O)OC(C)(C)C=C3)C1=O` [DRUMMONDIN B] here?
A: Its MIC is 3.12 µM (≈ 1.42 µg/mL).

Q: Which MIC (Staphylococcus aureus) does the source give for `CC(=O)C1=C(O)C(C)(CC=C(C)C)C(O)=C(Cc2c(O)c(CC=C(C)C)c(O)c(C(C)=O)c2O)C1=O` (stereo unspecified) [DRUMMONDIN F] here?
A: The MIC was 0.78 µM (≈ 0.389 µg/mL).

Q: With `CC1(C)C=Cc2c(O)c(Cc3c(O)cc(O)cc3O)c(O)c(C(=O)/C=C/c3ccccc3)c2O1` as the compound, how does the MIC (Staphylococcus aureus) read?
A: The MIC was 15.6 µM (≈ 7.18 µg/mL).

Q: For `CCC(=O)C1=C(O)C(C)(C)C(O)=C(Cc2c(O)c3c(c(C(=O)CC)c2O)OC(C)(C)C=C3)C1=O` [DRUMMONDIN A], which MIC (Staphylococcus aureus) is on record?
A: The MIC was 1.56 µM (≈ 0.734 µg/mL).

Q: With `CC(=O)c1c(O)c(C)c(O)c(Cc2c3c(c(O)c4c2OC(c2ccccc2)CC4=O)C=CC(C)(C)O3)c1O` (stereo unspecified) as the compound, how does the MIC (Staphylococcus aureus) read?
A: The MIC was over 125 µM.

Q: For `CC(=O)C1=C(O)C(C)(C)C(O)=C(Cc2c(O)c3c(c(C(C)=O)c2O)OC(C)(C)C=C3)C1=O` [DRUMMONDIN C], which MIC (Staphylococcus aureus) is on record?
A: Its MIC is 3.12 µM (≈ 1.38 µg/mL).

Q: Which results are given for `CC(=O)c1c(O)c(C)c(O)c(Cc2c(O)c3c(c(C(=O)/C=C/c4ccccc4)c2O)OC(C)(C)C=C3)c1O` [ROTTLERIN]?
A: Stability [1]: Unstable; Drug metabolism [2]: 20%; Drug metabolism [3]: 2%; Drug metabolism [4]: Metabolite detected; Drug metabolism [5]: Metabolite detected; Drug metabolism [6]: Metabolite detected; Drug metabolism [7]: Metabolite detected; Stability [8]: Stable; Stability [9]: Stable; Stability [10]: Stable; Stability [11]: Stable; Stability [12]: Stable; Stability [13]: Stable; Stability [14]: Stable; Stability [15]: Stable; MIC (Staphylococcus aureus): 2 µM (≈ 1.03 µg/mL)
